Biological target: T1, CYP6A8 (Drosophila melanogaster, UniProt Q27593)
T1 sequence (Q27593 1-506): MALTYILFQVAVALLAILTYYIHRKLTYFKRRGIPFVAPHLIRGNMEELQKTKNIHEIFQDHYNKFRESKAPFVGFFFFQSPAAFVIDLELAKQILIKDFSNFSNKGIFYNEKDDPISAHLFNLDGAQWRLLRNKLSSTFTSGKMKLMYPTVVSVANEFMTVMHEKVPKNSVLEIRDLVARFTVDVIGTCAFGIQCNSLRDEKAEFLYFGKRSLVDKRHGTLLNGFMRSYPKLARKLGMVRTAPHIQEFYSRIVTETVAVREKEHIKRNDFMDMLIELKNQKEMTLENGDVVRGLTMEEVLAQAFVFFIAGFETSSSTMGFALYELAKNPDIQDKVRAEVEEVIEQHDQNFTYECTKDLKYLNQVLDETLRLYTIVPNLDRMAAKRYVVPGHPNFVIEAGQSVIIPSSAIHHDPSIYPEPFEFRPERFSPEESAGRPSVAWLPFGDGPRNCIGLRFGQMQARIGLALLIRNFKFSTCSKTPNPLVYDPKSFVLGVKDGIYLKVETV
Assay: UV-visible spectral binding titration
In short: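 Recombinant C-terminally His6-tagged CYP6A8 was expressed in E. coli from pCW and purified by Ni2+-NTA chromatography. Enzyme was diluted to 1 µM in 100 mM potassium phosphate (pH 7.6) and split between sample and reference cuvettes. Fatty acid was added stepwise and 350–500 nm difference spectra were recorded. Kd was derived by plotting the peak-to-trough absorbance difference against ligand concentration.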

Row | Compound | Kd
1 | CCCCCCCCCC(=O)O [capric acid] | 144 ± 20 µM
2 | CCCCCCCCCCCC(=O)O [lauric acid] | 28 ± 4 µM
3 | CCCCCCCC(=O)O [octanoic acid] | 713 ± 46 µM

— PMC9810445 (Biomolecules & Therapeutics, 2022)
